From ChEMBL document CHEMBL1149392, “PTP-1B inhibitors: cyclopenta[d][1,2]-oxazine derivatives” (Bioorg Med Chem Lett, 2006)

Tests used:
[1] = target: T1, M-phase inducer phosphatase 3 (Homo sapiens, UniProt P30307); test: Inhibitory activity against cdc25C phosphatase
T1 sequence (P30307 whole entry): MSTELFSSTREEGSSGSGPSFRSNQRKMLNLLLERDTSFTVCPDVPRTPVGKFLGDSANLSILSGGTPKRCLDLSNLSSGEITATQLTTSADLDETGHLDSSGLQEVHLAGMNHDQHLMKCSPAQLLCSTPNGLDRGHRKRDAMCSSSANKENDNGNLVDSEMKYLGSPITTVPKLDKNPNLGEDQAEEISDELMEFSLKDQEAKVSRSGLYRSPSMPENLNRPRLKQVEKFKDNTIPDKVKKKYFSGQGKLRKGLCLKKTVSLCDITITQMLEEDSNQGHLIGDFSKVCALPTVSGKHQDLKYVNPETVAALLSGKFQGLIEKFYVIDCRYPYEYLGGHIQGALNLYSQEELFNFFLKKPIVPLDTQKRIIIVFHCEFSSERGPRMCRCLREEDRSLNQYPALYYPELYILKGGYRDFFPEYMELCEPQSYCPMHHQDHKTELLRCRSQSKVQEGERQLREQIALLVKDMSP
Outline: (§1)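 Selectivity panel of nine phosphatases, each assayed with fluorescein diphosphate at the same concentration as in the PTP-1B assay (20 μM). IC50 values (μM) reported.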

[2] = target: Tyrosine-protein phosphatase YopH (Yersinia enterocolitica, UniProt P15273); test: Inhibitory activity against YOP protein tyrosine phosphatase
Outline: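 Counter-screen against Yop phosphatase within a nine-phosphatase selectivity panel. Fluorescein diphosphate substrate at 20 μM, the same level as in the PTP-1B assay. Potency is reported as IC50 (μM).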

[3] = target: Serine/threonine-protein phosphatase PP1-gamma catalytic subunit (Homo sapiens, UniProt P36873); test: Inhibitory activity against Protein phosphatase 1; outline: as §1
[4] = target: T2, M-phase inducer phosphatase 1 (Homo sapiens, UniProt P30304); test: Inhibitory activity against cdc25A phosphatase; outline: as §1
T2 sequence (P30304 whole entry): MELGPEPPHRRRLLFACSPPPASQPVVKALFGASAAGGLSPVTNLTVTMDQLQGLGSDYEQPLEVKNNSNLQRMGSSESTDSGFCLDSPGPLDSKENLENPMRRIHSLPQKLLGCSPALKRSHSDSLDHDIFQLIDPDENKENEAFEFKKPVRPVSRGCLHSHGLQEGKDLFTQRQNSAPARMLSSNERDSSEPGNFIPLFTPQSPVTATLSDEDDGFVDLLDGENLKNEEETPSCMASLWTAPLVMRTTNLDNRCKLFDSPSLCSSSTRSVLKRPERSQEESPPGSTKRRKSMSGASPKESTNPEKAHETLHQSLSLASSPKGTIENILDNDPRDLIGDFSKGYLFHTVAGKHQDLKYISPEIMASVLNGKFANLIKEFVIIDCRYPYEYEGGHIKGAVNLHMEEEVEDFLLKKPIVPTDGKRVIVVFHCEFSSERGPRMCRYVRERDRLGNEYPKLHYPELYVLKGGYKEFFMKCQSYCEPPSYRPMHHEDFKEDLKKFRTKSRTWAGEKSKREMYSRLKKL

[5] = target: T3, M-phase inducer phosphatase 2 (Homo sapiens, UniProt P30305); test: Inhibitory activity against cdc25B phosphatase; outline: as §1
T3 sequence (P30305 whole entry): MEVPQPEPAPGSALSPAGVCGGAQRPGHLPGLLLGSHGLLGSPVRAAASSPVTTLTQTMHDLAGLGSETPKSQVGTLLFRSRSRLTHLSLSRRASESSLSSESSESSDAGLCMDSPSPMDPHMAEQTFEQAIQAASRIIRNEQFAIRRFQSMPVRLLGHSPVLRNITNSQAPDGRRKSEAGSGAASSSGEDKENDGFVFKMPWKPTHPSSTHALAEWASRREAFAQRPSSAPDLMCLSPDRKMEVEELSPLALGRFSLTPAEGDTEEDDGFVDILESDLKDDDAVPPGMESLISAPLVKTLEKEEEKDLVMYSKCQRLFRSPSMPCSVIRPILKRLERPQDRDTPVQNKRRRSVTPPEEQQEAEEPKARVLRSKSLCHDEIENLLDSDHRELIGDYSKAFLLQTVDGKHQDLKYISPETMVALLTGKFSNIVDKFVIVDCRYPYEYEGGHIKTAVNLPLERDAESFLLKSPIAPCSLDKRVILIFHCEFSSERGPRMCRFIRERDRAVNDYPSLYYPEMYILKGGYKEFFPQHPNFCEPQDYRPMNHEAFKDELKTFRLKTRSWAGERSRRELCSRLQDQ

[6] = target: T4, Tyrosine-protein phosphatase non-receptor type 1 (Homo sapiens) (UniProt P18031); test: Inhibitory activity against recombinant human PTP1B at 10 uM
T4 sequence (whole entry): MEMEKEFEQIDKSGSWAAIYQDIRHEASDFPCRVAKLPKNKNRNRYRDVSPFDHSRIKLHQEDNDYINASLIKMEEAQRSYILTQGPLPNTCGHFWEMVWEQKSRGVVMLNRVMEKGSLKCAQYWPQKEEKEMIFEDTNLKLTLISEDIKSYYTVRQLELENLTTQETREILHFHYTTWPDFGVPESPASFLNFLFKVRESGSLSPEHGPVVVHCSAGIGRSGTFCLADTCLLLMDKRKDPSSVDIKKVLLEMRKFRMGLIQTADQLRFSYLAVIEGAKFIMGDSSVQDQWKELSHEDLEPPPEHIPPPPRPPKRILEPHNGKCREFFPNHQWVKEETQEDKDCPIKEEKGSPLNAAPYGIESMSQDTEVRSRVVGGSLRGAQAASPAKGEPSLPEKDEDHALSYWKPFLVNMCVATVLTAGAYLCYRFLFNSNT

[7] = target: Receptor-type tyrosine-protein phosphatase F (Homo sapiens, UniProt P10586); test: Inhibitory activity against LAR protein tyrosine phosphatase; outline: as §1
Chain of Receptor-type tyrosine-protein phosphatase F (P10586 whole entry): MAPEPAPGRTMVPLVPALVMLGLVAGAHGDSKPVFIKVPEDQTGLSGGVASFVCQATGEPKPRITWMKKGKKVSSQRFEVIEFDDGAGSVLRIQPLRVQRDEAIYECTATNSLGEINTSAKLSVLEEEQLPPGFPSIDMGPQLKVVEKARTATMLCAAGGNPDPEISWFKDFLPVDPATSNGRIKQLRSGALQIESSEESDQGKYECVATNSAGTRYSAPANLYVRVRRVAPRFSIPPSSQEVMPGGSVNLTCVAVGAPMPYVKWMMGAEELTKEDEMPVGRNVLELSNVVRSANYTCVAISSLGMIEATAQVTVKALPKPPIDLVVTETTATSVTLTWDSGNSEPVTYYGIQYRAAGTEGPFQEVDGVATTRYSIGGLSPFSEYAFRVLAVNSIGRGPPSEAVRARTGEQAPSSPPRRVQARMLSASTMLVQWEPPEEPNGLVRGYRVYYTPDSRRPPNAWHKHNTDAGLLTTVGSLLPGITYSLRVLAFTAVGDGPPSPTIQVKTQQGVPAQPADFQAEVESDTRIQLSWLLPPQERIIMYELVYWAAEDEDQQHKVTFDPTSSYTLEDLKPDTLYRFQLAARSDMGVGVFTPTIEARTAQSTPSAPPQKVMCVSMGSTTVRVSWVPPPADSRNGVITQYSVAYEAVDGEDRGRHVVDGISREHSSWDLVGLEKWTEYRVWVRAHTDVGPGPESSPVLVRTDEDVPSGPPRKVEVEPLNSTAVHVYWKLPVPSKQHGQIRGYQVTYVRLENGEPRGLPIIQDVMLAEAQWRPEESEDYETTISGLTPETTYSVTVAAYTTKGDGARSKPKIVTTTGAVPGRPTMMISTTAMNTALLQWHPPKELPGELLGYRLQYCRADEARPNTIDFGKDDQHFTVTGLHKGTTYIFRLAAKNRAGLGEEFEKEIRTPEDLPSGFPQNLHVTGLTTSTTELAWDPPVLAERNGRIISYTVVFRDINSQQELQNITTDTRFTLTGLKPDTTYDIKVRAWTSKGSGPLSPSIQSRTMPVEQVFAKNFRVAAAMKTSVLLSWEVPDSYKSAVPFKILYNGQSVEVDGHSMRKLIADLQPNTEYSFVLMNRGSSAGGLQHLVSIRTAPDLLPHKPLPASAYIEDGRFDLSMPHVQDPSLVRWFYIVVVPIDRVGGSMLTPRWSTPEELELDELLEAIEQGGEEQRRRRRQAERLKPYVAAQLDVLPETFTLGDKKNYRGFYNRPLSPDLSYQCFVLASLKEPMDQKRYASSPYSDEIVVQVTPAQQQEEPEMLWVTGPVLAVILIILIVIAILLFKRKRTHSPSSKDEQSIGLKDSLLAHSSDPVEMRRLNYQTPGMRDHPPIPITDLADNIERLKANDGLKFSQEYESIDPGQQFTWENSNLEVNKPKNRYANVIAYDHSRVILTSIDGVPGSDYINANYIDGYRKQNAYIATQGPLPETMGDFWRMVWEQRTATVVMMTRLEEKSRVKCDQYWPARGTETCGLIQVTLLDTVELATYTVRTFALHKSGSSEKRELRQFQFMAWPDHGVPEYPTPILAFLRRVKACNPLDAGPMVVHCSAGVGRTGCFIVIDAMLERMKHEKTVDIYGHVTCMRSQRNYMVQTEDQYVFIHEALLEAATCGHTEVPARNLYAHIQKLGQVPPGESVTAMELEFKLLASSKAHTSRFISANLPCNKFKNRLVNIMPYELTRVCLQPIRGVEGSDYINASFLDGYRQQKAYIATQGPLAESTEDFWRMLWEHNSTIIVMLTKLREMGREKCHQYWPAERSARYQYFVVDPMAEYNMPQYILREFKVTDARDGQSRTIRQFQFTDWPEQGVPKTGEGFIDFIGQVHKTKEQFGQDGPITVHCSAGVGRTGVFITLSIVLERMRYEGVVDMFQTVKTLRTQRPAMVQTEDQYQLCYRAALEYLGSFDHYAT

Chain of Serine/threonine-protein phosphatase PP1-gamma catalytic subunit (P36873 whole entry): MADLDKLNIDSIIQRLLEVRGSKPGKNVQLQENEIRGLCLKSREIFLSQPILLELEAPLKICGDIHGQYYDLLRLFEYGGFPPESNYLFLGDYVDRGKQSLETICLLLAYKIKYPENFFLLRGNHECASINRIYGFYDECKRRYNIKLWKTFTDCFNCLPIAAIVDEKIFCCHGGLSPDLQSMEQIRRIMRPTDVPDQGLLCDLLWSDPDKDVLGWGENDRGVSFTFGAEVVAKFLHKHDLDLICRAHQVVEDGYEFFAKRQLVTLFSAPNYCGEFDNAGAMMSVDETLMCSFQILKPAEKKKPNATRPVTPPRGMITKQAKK
Chain of Tyrosine-protein phosphatase YopH (P15273 whole entry): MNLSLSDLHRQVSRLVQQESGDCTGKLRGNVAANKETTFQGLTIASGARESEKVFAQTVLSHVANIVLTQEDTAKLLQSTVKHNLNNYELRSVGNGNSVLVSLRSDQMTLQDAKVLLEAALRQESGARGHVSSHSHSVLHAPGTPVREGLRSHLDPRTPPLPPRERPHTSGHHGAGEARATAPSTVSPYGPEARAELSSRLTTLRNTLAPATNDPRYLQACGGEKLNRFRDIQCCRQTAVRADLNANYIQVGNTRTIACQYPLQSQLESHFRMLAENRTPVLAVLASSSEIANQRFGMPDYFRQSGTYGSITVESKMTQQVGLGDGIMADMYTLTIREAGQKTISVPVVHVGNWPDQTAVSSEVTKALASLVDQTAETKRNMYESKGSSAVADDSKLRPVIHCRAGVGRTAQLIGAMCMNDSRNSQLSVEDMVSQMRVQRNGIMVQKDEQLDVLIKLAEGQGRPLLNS

Structure (SMILES)	IC50 [1] [µM]	IC50 [2] [µM]	IC50 [3] [µM]	IC50 [4] [µM]	IC50 [5] [µM]	inhibition [6] [%]	IC50 [7] [µM]
COc1ccc(C(=O)c2ccc3c(-c4ccc(OCC(=O)O)cc4)nocc2-3)cc1	61.7	5.71	35.2	73.3	16.1	81.5	61.7
NCc1ccc(C(=O)c2ccc3c(-c4ccc(OCC(=O)O)cc4)nocc2-3)cc1	> 10	1.19	1.3	10	10	97.2	> 10
CCCCCCCCCCCCCCc1ccc(C(=O)c2ccc3c(-c4ccc(OCC(=O)O)cc4)nocc2-3)cc1	2.27	0.55	0.22	1.33	0.12	101	0.69
